Data set [1] is described as follows: Distribution coefficient, log D between 1-octonol and aqueous phosphate buffer at pH 7.4. As to conditions: 1-octanol/aqueous phosphate buffer. Format: physicochemical. The gist of the method: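 logD measured as distribution between 1-octanol and aqueous phosphate buffer, pH 7.4.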
Data set [2] can be described thus: Intrinsic clearance in rat hepatocytes assessed per million cells. Format: ADME, cell-based, Hepatocyte. The note with it: read-out: CLH.

SMILES strings stand for the structures.

As usually defined, the logD is lipophilicity at a set pH, counting ionised and neutral species. The low end stands for lower lipophilicity, the high end for higher lipophilicity. As for `C[C@@H]1CN(c2nc(C(F)(F)F)no2)CCN1c1ncc(OCc2ccc(CS(C)(=N)=O)cc2F)cn1` (some centres not stated), in data set [1], the logD amounted to 2.8.

In the case of `C[C@@H]1CN(C(=O)OC2(C(F)(F)F)COC2)CCN1c1ncc(OCc2ccc(OS(C)(=O)=O)cc2F)cn1`, the logD in data set [1] amounted to 3.7. Molecule `C[C@@H]1CN(c2nnc(C(F)(F)F)o2)CCN1c1ncc(OCc2ccc(C#N)cc2C#N)cn1` had a logD in data set [1] of 2.8. In data set [1], `CC(C)c1noc(N2CCN(c3ncc(OCc4ccc(CS(C)(=O)=O)cc4F)cn3)[C@H](C)C2)n1` returned a logD of 3.1.

With `C[C@@H]1CN(c2nc(C(F)(F)F)no2)CCN1c1ncc(OCc2ccc(C[S+](C)[O-])cc2F)cn1` (some centres not stated), the logD in data set [1] was 3.4. Same read-out and setting: under `C[C@@H]1CN(c2nnc(C(F)(F)F)o2)CCN1c1ncc(OCc2ccc(CS(C)(=N)=O)cc2F)cn1` (some centres not stated) stands 2.1.

As to `C[C@@H]1CN(c2nnc(C(F)(F)F)o2)CCN1c1ncc(OCc2ccc(CS(C)(=O)=O)cc2F)cn1`, in data set [1], the logD was found to be 2.9. In data set [2], the hepatocyte CLint turned out to be 9 µL/min/1e6 cells. Consider `CC(C)c1noc(N2CCN(c3ncc(OCc4ccc(S(C)(=O)=O)cc4F)cn3)[C@H](C)C2)n1`, for which the logD in data set [1] was found to be 3.4. In data set [1], `C[C@@H]1CN(c2nnc(C(F)(F)F)o2)CCN1c1ncc(OCc2ccc(CS(C)(=O)=O)cc2)cn1` showed a logD of 2.6. For `C[C@@H]1CN(C(=O)OC2(C(F)(F)F)COC2)CCN1c1ncc(OCc2ccc(S(C)(=O)=O)cc2F)cn1`, in data set [1], the pH-dependent lipophilicity (logD) was 3.

`C[C@@H]1CN(c2nnc(C(F)(F)F)o2)CCN1c1ncc(OCc2ccc(S(C)(=O)=O)cc2C#N)cn1` gave a logD in data set [1] of 2.6.

Source of the values: ChEMBL document CHEMBL3351317 (J Med Chem, 2014).
